Experimental data: ChEMBL document CHEMBL1152173, “Synthesis and in vitro evaluation of the antifungal activities of dihydropyrimidinones” (2008)
Converted amounts (≈) assume the structure as drawn. The source made the active and inactive calls. The calls are words filed in the database; no cut-off is given here.

Legend:
Aspergillus niger [1] = assay: Antifungal activity against Aspergillus niger assessed as radial growth at 7% after 24 hrs by poison food technique of Flack relative to control; assay type: functional
Trichoderma koningii [2] = assay: Antifungal activity against Trichoderma koningii assessed as radial growth at 5% after 72 hrs by poison food technique of Flack relative to control; assay type: functional
Outline: (§1)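 Acetone stock added to molten sterilized PDA to final 0.5–7%, plated in 90 mm dishes with compound-free plates as control. Each plate was inoculated with a 9 mm disc from a 4-day-old culture, incubated at 25 ± 1 °C, and colony diameter measured at 24 h intervals. % inhibition = (control − treatment)/control × 100; three replicates averaged.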

Trichoderma koningii [3] = assay: Antifungal activity against Trichoderma koningii assessed as radial growth at 7% after 72 hrs by poison food technique of Flack relative to control; assay type: functional; outline: as §1
Aspergillus niger [4] = assay: Antifungal activity against Aspergillus niger assessed as radial growth at 0.5% after 24 hrs by poison food technique of Flack relative to control; assay type: functional
Trichoderma hamatum [5] = assay: Antifungal activity against Trichoderma hamatum assessed as radial growth at 7% after 48 hrs by poison food technique of Flack relative to control; assay type: functional; outline: as §1
Trichoderma koningii [6] = assay: Antifungal activity against Trichoderma koningii assessed as radial growth at 5% after 48 hrs by poison food technique of Flack relative to control; assay type: functional; outline: as §1
Trichoderma hamatum [7] = assay: Antifungal activity against Trichoderma hamatum assessed as radial growth at 0.5% after 72 hrs by poison food technique of Flack relative to control; assay type: functional
Trichoderma koningii [8] = assay: Antifungal activity against Trichoderma koningii assessed as radial growth at 0.5% after 72 hrs by poison food technique of Flack relative to control; assay type: functional; outline: as §1
Trichoderma koningii [9] = assay: Antifungal activity against Trichoderma koningii assessed as radial growth at 5% after 24 hrs by poison food technique of Flack relative to control; assay type: functional; outline: as §1
Trichoderma koningii [10] = assay: Antifungal activity against Trichoderma koningii assessed as radial growth at 3% after 72 hrs by poison food technique of Flack relative to control; assay type: functional; outline: as §1
Aspergillus niger [11] = assay: Antifungal activity against Aspergillus niger assessed as radial growth at 1% after 72 hrs by poison food technique of Flack relative to control; assay type: functional
Trichoderma koningii [12] = assay: Antifungal activity against Trichoderma koningii assessed as radial growth at 0.5% after 48 hrs by poison food technique of Flack relative to control; assay type: functional; outline: as §1
Trichoderma hamatum [13] = assay: Antifungal activity against Trichoderma hamatum; assay type: functional
Aspergillus niger [14] = assay: Antifungal activity against Aspergillus niger assessed as radial growth at 0.5% after 48 hrs by poison food technique of Flack relative to control; assay type: functional
Aspergillus niger [15] = assay: Antifungal activity against Aspergillus niger assessed as radial growth at 3% after 72 hrs by poison food technique of Flack relative to control; assay type: functional
Trichoderma hamatum [16] = assay: Antifungal activity against Trichoderma hamatum assessed as radial growth at 5% after 24 hrs by poison food technique of Flack relative to control; assay type: functional; outline: as §1
Trichoderma hamatum [17] = assay: Antifungal activity against Trichoderma hamatum assessed as radial growth at 1% after 24 hrs by poison food technique of Flack relative to control; assay type: functional
Trichoderma hamatum [18] = assay: Antifungal activity against Trichoderma hamatum assessed as radial growth at 7% after 24 hrs by poison food technique of Flack relative to control; assay type: functional; outline: as §1
Trichoderma koningii [19] = assay: Antifungal activity against Trichoderma koningii assessed as radial growth at 7% after 24 hrs by poison food technique of Flack relative to control; assay type: functional; outline: as §1
Trichoderma hamatum [20] = assay: Antifungal activity against Trichoderma hamatum assessed as radial growth at 0.5% after 48 hrs by poison food technique of Flack relative to control; assay type: functional
Aspergillus niger [21] = assay: Antifungal activity against Aspergillus niger assessed as radial growth at 3% after 24 hrs by poison food technique of Flack relative to control; assay type: functional
Aspergillus niger [22] = assay: Antifungal activity against Aspergillus niger assessed as radial growth at 1% after 48 hrs by poison food technique of Flack relative to control; assay type: functional
Trichoderma hamatum [23] = assay: Antifungal activity against Trichoderma hamatum assessed as radial growth at 3% after 48 hrs by poison food technique of Flack relative to control; assay type: functional
Trichoderma koningii [24] = assay: Antifungal activity against Trichoderma koningii assessed as radial growth at 1% after 48 hrs by poison food technique of Flack relative to control; assay type: functional; outline: as §1
Trichoderma koningii [25] = assay: Antifungal activity against Trichoderma koningii; assay type: functional
Aspergillus niger [26] = assay: Antifungal activity against Aspergillus niger assessed as radial growth at 5% after 72 hrs by poison food technique of Flack relative to control; assay type: functional
Trichoderma koningii [27] = assay: Antifungal activity against Trichoderma koningii assessed as radial growth at 3% after 48 hrs by poison food technique of Flack relative to control; assay type: functional; outline: as §1
Trichoderma hamatum [28] = assay: Antifungal activity against Trichoderma hamatum assessed as radial growth at 7% after 72 hrs by poison food technique of Flack relative to control; assay type: functional; outline: as §1
Aspergillus niger [29] = assay: Antifungal activity against Aspergillus niger; assay type: functional
Trichoderma hamatum [30] = assay: Antifungal activity against Trichoderma hamatum assessed as radial growth at 3% after 24 hrs by poison food technique of Flack relative to control; assay type: functional
Aspergillus niger [31] = assay: Antifungal activity against Aspergillus niger assessed as radial growth at 1% after 24 hrs by poison food technique of Flack relative to control; assay type: functional
Trichoderma hamatum [32] = assay: Antifungal activity against Trichoderma hamatum assessed as radial growth at 7% after 24 hrs by poison food technique of Flack; assay type: functional, organism-based
Outline: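 Poisoned-food method: acetone stock mixed into molten sterilized potato dextrose agar to final 0.5, 1, 3, 5 or 7%, poured into 90 mm plates. Plates were inoculated with a 9 mm mycelial disc from a 4-day-old pure culture and incubated at 25 ± 1 °C. Colony diameter (mm) was read every 24 h; mean of three replicates.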

Trichoderma hamatum [33] = assay: Antifungal activity against Trichoderma hamatum assessed as radial growth at 5% after 48 hrs by poison food technique of Flack relative to control; assay type: functional; outline: as §1
Aspergillus niger [34] = assay: Antifungal activity against Aspergillus niger assessed as radial growth at 0.5% after 72 hrs by poison food technique of Flack relative to control; assay type: functional
Trichoderma hamatum [35] = assay: Antifungal activity against Trichoderma hamatum assessed as radial growth at 1% after 72 hrs by poison food technique of Flack relative to control; assay type: functional
Aspergillus niger [36] = assay: Antifungal activity against Aspergillus niger assessed as radial growth at 5% after 24 hrs by poison food technique of Flack relative to control; assay type: functional
Trichoderma koningii [37] = assay: Antifungal activity against Trichoderma koningii assessed as radial growth at 3% after 24 hrs by poison food technique of Flack relative to control; assay type: functional; outline: as §1
Aspergillus niger [38] = assay: Antifungal activity against Aspergillus niger assessed as radial growth at 3% after 48 hrs by poison food technique of Flack relative to control; assay type: functional
Trichoderma koningii [39] = assay: Antifungal activity against Trichoderma koningii assessed as radial growth at 0.5% after 24 hrs by poison food technique of Flack relative to control; assay type: functional; outline: as §1
Trichoderma hamatum [40] = assay: Antifungal activity against Trichoderma hamatum assessed as radial growth at 0.5% after 24 hrs by poison food technique of Flack relative to control; assay type: functional
Aspergillus niger [41] = assay: Antifungal activity against Aspergillus niger assessed as radial growth at 7% after 48 hrs by poison food technique of Flack relative to control; assay type: functional
Trichoderma hamatum [42] = assay: Antifungal activity against Trichoderma hamatum assessed as radial growth at 3% after 72 hrs by poison food technique of Flack relative to control; assay type: functional
Trichoderma hamatum [43] = assay: Antifungal activity against Trichoderma hamatum assessed as radial growth at 5% after 72 hrs by poison food technique of Flack relative to control; assay type: functional; outline: as §1
Trichoderma hamatum [44] = assay: Antifungal activity against Trichoderma hamatum assessed as radial growth at 1% after 48 hrs by poison food technique of Flack relative to control; assay type: functional
Trichoderma koningii [45] = assay: Antifungal activity against Trichoderma koningii assessed as radial growth at 1% after 24 hrs by poison food technique of Flack relative to control; assay type: functional; outline: as §1

MIC (Trichoderma hamatum [13]): 0.025 µg/mL (≈ 0.0905 µM) | MIC (Trichoderma koningii [25]): 0.025 µg/mL (≈ 0.0905 µM) | MIC (Aspergillus niger [29]): 0.025 µg/mL (≈ 0.0905 µM)
Compound: CCOC(=O)C1=C(C)NC(=O)NC1c1ccccc1O (stereo not given)
inhibition (INH) (Aspergillus niger [1]): 100% | inhibition (INH) (Trichoderma koningii [2]): 55.7% | inhibition (INH) (Trichoderma koningii [3]): 97.31% | inhibition (INH) (Aspergillus niger [4]): 0% | inhibition (INH) (Trichoderma hamatum [5]): 100% | inhibition (INH) (Trichoderma koningii [6]): 70.83% | inhibition (INH) (Trichoderma hamatum [7]): 0% | inhibition (INH) (Trichoderma koningii [8]): 0% | inhibition (INH) (Trichoderma koningii [9]): 79.71% | inhibition (INH) (Trichoderma koningii [10]): 25.16% | inhibition (INH) (Aspergillus niger [11]): 16.07% | inhibition (INH) (Trichoderma koningii [12]): 0% | inhibition (INH) (Aspergillus niger [14]): 34.75% | inhibition (INH) (Aspergillus niger [15]): 60.71% | inhibition (INH) (Trichoderma hamatum [16]): 89.47% | inhibition (INH) (Trichoderma hamatum [17]): 21.05% | inhibition (INH) (Trichoderma hamatum [18]): 100% | inhibition (INH) (Trichoderma koningii [19]): 100% | inhibition (INH) (Trichoderma hamatum [20]): 0% | inhibition (INH) (Aspergillus niger [21]): 37.6% | inhibition (INH) (Aspergillus niger [22]): 17.75% | inhibition (INH) (Trichoderma hamatum [23]): 68.75% | inhibition (INH) (Trichoderma koningii [24]): 5.2% | inhibition (INH) (Aspergillus niger [26]): 66.07% | inhibition (INH) (Trichoderma koningii [27]): 38.81% | inhibition (INH) (Trichoderma hamatum [28]): 96.78% | inhibition (INH) (Trichoderma hamatum [30]): 63.84% | inhibition (INH) (Aspergillus niger [31]): 0% | Activity (Trichoderma hamatum [32]): Active | inhibition (INH) (Trichoderma hamatum [33]): 94.23% | inhibition (INH) (Aspergillus niger [34]): 33.35% | inhibition (INH) (Trichoderma hamatum [35]): 15.84% | inhibition (INH) (Aspergillus niger [36]): 40% | inhibition (INH) (Trichoderma koningii [37]): 50.72% | inhibition (INH) (Aspergillus niger [38]): 64.58% | inhibition (INH) (Trichoderma koningii [39]): 0% | inhibition (INH) (Trichoderma hamatum [40]): 0% | inhibition (INH) (Aspergillus niger [41]): 100% | inhibition (INH) (Trichoderma hamatum [42]): 59.1% | inhibition (INH) (Trichoderma hamatum [43]): 95.07% | inhibition (INH) (Trichoderma hamatum [44]): 22.44% | inhibition (INH) (Trichoderma koningii [45]): 0%
